Data: ChEMBL document CHEMBL1629639, “Selectivity of TMC207 towards mycobacterial ATP synthase compared with that towards the eukaryotic homologue” (Antimicrob Agents Chemother, 2009)
pIC50: −log10 of the molar value. Converted amounts (≈) assume the structure as drawn. The source made the active and inactive calls. No cut-off for these calls is given here.

How the values were obtained:
OVCAR-3 [1] = experiment: Inhibition of ATP synthase mediated ATP production in human OVCAR3 cells; assay type: cell-based
How it was run: (§1)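 OVCAR3 cells were grown in DMEM with 10% FBS and penicillin-streptomycin. Isolated mitochondria (250 μg/ml) and sonicated submitochondrial particles without outer membrane (150 μg/ml) were incubated 1 h at 25°C with compound and an ADP-regenerating system. ATP formed was quantified spectrophotometrically from glucose-6-phosphate oxidation with NADP+. Controls were DCCD 5 μM and oligomycin 1 μM.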

OVCAR-3 [2] = experiment: Inhibition of ATP synthase mediated ATP production in human OVCAR3 cells at 5 uM; assay type: cell-based; how it was run: as §1
Bos taurus [3] = species on record: Bos taurus; experiment: Inhibition of ATP synthase in bovine heart mitochondria assessed as inhibition of oxygen consumption; details: concentration not given here
How it was run: (§2)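 Mitochondria freshly isolated from M18 mouse liver or bovine heart. Oxygen was read by Clark electrode at 37°C in 20 mM Tris-HCl pH 7.3, 85 mM KCl, 5 mM KH2PO4, 2.3 mM MgCl2, 25 mM creatine and 25 mM phosphocreatine, with an ADP-regenerating system. Succinate energised the membrane; rotenone blocked complex I. Inhibition was taken as the fall in state III O2 rate. Oligomycin 0.6 μM served as control. Mean±SD of three independent experiments.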

Bos taurus [4] = species on record: Bos taurus; experiment: Inhibition of ATP synthase in bovine heart mitochondria assessed as effect on oxygen consumption at 175 uM; how it was run: as §2
Mus musculus [5] = species on record: Mus musculus; experiment: Inhibition of ATP synthase in M18 mouse liver mitochondria assessed as inhibition of oxygen consumption; how it was run: as §2
[6] = tested on: Mycobacterium tuberculosis; experiment: Antimicrobial activity against Mycobacterium tuberculosis; assay type: functional
OVCAR-3 [7] = experiment: Inhibition of ATP synthase mediated ATP production in human OVCAR3 cells at 1 uM; assay type: cell-based; how it was run: as §1
[8] = tested on: Mycolicibacterium smegmatis; experiment: Antimicrobial activity against Mycobacterium smegmatis; assay type: functional
OVCAR-3 [9] = experiment: Inhibition of ATP synthase mediated ATP production in human OVCAR3 cells at 200 uM; assay type: cell-based; how it was run: as §1
[10] = target: T1, Putative uncharacterized protein atpE (Mycolicibacterium smegmatis, UniProt Q5TIX5); experiment: Inhibition of Mycobacterium smegmatis MC2 155 ATP synthase subunit c-mediated ATP production at 100 nM
How it was run: (§3)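 Inverted membrane vesicles from M. smegmatis mc²155 incubated with compound at 25°C for 1 h with an ADP-regenerating system. ATP formed was quantified spectrophotometrically by following glucose-6-phosphate oxidation with NADP+. Controls were DCCD (100 μM) and oligomycin (1 μM). IC50 taken from the concentration-response of ATP synthesis.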

[11] = target: T1, Putative uncharacterized protein atpE; experiment: Inhibition of Mycobacterium smegmatis MC2 155 ATP synthase subunit c-mediated ATP production; how it was run: as §3
[12] = Inhibition of human ATP synthase mediated ATP production at 100 nM; how it was run: as §1
Mus musculus [13] = species on record: Mus musculus; experiment: Inhibition of ATP synthase in M18 mouse liver mitochondria assessed as effect on oxygen consumption at 175 uM; how it was run: as §2

T1 sequence (Q5TIX5 whole entry): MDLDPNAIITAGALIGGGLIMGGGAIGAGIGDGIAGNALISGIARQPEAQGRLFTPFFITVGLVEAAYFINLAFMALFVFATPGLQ

Compound: COc1nc2ccc(Br)cc2cc1[C@@H](c1ccccc1)[C@@](O)(CCN(C)C)c1cccc2ccccc12 [BEDAQUILINE]
- inhibition (OVCAR-3 [1]): inactive
- inhibition (OVCAR-3 [2]): > 90%
- inhibition (Bos taurus [3]): > 50%
- inhibition (Bos taurus [4]): inactive
- inhibition (Mus musculus [5]): > 80%
- MIC [6]: 0.03 µM (≈ 0.0167 µg/mL)
- inhibition (OVCAR-3 [7]): > 90%
- MIC [8]: 0.015 µM (≈ 0.00833 µg/mL)
- inhibition (OVCAR-3 [9]): 35%
- pIC50 [10]: 8.00
- pIC50 [11]: 8.00
- pIC50 [12]: < 3.70
- inhibition (Mus musculus [13]): inactive
